In ChEMBL document CHEMBL1127020, “3-Quinolinecarboxamides. A series of novel orally-active antiherpetic agents” (1993):
In brackets after ≈: the same amount, converted by molar mass. Activity calls are given as the source filed them. No cut-off for these calls is given here.

How the values were obtained:
Human alphaherpesvirus 2 [1] = test: (§1) In vitro minimum inhibitory concentration against herpes simplex virus-2 (HSV-2) by plaque-reduction assay in vero cells; format: functional
Human alphaherpesvirus 2 [2] = test: In vivo maximum tolerated dose against herpes simplex virus-2 (HSV-2) by oral administration in female mice; format: functional
Human alphaherpesvirus 2 [3] = test: In vitro maximum tolerated level against herpes simplex virus-2 (HSV-2) by plaque-reduction assay in vero cells; format: functional
Mus musculus = test: Tested in vivo for minimum effective dose against herpes simplex virus-2 (HSV-2) by oral administration in female mice;not active; format: functional, organism-based
In short: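 Swiss female ICR mice (13–15 g) infected intravaginally with HSV-2 (Curtis) at a dose set for 80% mortality. Compound suspended in 1% gum tragacanth/2% Tween 80, given intragastrically at serial 2-fold doses, 20 mice per dose, 2 h before infection then twice daily for 5 d. Mortality followed 14 d; MED = lowest dose with survival differing from placebo (Mantel-Cox, Breslow).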

Vero [4] = test: Tested in vitro for minimum inhibitory concentration against herpes simplex virus-1 (HSV-1) 1142 strain by plaque-reduction assay in vero cells; format: functional; details: Chlorocebus sabaeus
In short: (§2)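 Vero monolayers (2 days old, confluent; Hank's MEM + 5% inactivated FCS, 37 °C, 2% CO2) infected with ~80 PFU; after 1-h adsorption, overlay of M199/5% FCS with 1:150 human immune serum globulin plus serial 2-fold compound dilutions (1:200 from DMSO). 3 d incubation, glutaraldehyde fix, crystal violet stain, plaque count. MIC = lowest concentration giving 50% plaque reduction; mean of ≥2 experiments.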

Vero [5] = test: Tested in vitro for minimum inhibitory concentration against herpes simplex virus-2 (HSV-2) 2115 strain by plaque-reduction assay in vero cells; format: functional; details: Chlorocebus sabaeus; in short: as §2
Vero [6] = test: Tested in vitro for minimum inhibitory concentration against herpes simplex virus-1 (HSV-1) KOS strain by plaque-reduction assay in vero cells; format: functional; details: Chlorocebus sabaeus; in short: as §2
Vero [7] = test: Tested in vitro for minimum inhibitory concentration against herpes simplex virus-1 (HSV-1) 2992 strain by plaque-reduction assay in vero cells; format: functional; details: Chlorocebus sabaeus; in short: as §2
Vero [8] = test: Tested in vitro for minimum inhibitory concentration against herpes simplex virus-1 (HSV-1) F strain by plaque-reduction assay in vero cells; format: functional; details: Chlorocebus sabaeus; in short: as §2
Vero [9] = test: Tested in vitro for minimum inhibitory concentration against herpes simplex virus-1 (HSV-1) KOS, ACG strain by plaque-reduction assay in vero cells; format: functional; details: Chlorocebus sabaeus; in short: as §2
Vero [10] = test: Tested in vitro for minimum inhibitory concentration against herpes simplex virus-2 (HSV-2) curtis strain by plaque-reduction assay in vero cells; format: functional; details: Chlorocebus sabaeus; in short: as §2
Vero [11] = test: Tested in vitro for minimum inhibitory concentration against herpes simplex virus-2 (HSV-2) 2011 strain by plaque-reduction assay in vero cells; format: functional; details: Chlorocebus sabaeus; in short: as §2
Human alphaherpesvirus 2 [12] = test: Minimum effective dose against herpes simplex virus-2 (HSV-2) by oral administration in female mice.; format: functional; details: Human alphaherpesvirus 2, po; read-out: MED
Vero [13] = test: as §1; format: functional, cell-based; details: Chlorocebus sabaeus; in short: as §2
Vero [14] = test: Tested in vitro for minimum inhibitory concentration against herpes simplex virus-2 (HSV-2) 2011 strain by plaque-reduction assay in vero cells; details: Chlorocebus sabaeus
Vero [15] = test: Tested in vitro for minimum inhibitory concentration against herpes simplex virus-2 (HSV-2) by plaque-reduction assay in vero cells; not active; format: functional, cell-based; details: Chlorocebus sabaeus; in short: as §2

CCn1cc(C(=O)NN)c(=O)c2ccc(-c3ccncc3)cc21 showed an MIC (Human alphaherpesvirus 2 [1]) of 38 mg/L (≈ 123 µM), an MTD (Human alphaherpesvirus 2 [2]) of 100 mg/kg and an MTL (Human alphaherpesvirus 2 [3]) of 50 µg/mL. For the same compound, the MED (Mus musculus) was “inactive”.
Nc1nc2c(ncn2COCCO)c(=O)[nH]1 [ACYCLOVIR] showed an MIC (Vero [4]) of 7.8 mg/L (≈ 34.6 µM), an MIC (Vero [5]) of 77 mg/L (≈ 342 µM) and an MIC (Human alphaherpesvirus 2 [1]) of 1.3 mg/L (≈ 5.77 µM). For the same compound, the MTD (Human alphaherpesvirus 2 [2]) was greater than 200 mg/kg, the MIC (Vero [6]) was 0.14 mg/L (≈ 0.622 µM) and the MIC (Vero [7]) was 11 mg/L (≈ 48.8 µM). For the same compound, the MTL (Human alphaherpesvirus 2 [3]) was greater than 200 µg/mL, the MIC (Vero [8]) was 0.29 mg/L (≈ 1.29 µM) and the MIC (Vero [9]) was 43 mg/L (≈ 191 µM). The MIC (Vero [10]) was 1.3 mg/L (≈ 5.77 µM), the MIC (Vero [11]) was 43 mg/L (≈ 191 µM) and the minimal effective dose (Human alphaherpesvirus 2 [12]) was 12 mg/kg.
With NC(=O)c1cn(-c2ccc(Cl)c(Cl)c2)c2cc(-c3ccncc3)ccc2c1=O the MIC (Human alphaherpesvirus 2 [1]) was 0.52 mg/L (≈ 1.27 µM), the MTD (Human alphaherpesvirus 2 [2]) was 100 mg/kg and the MTL (Human alphaherpesvirus 2 [3]) was greater than 100 µg/mL. The minimal effective dose (Human alphaherpesvirus 2 [12]) was 50 mg/kg.
Work on NC(=O)c1cn(-c2ccncc2)c2cc(-c3ccncc3)ccc2c1=O yielded an MIC (Human alphaherpesvirus 2 [1]) of 7.2 mg/L (≈ 21 µM), an MTD (Human alphaherpesvirus 2 [2]) of 75 mg/kg and an MTL (Human alphaherpesvirus 2 [3]) greater than 200 µg/mL. It also gave a minimal effective dose (Human alphaherpesvirus 2 [12]) of 75 mg/kg.
In the case of NC(=O)c1cn(-c2ccc(F)cc2)c2cc(-c3cc[n+]([O-])cc3)ccc2c1=O, the MTD (Human alphaherpesvirus 2 [2]) is reported as 100 mg/kg, the MIC (Vero [13]) is reported as “inactive” and the MTL (Human alphaherpesvirus 2 [3]) is reported as greater than 12.5 µg/mL. The minimal effective dose (Human alphaherpesvirus 2 [12]) was 25 mg/kg.
NC(=O)c1c(N)n(-c2ccc(F)cc2)c2cc(-c3ccncc3)ccc2c1=O was tested, and the MIC (Human alphaherpesvirus 2 [1]) was 0.33 mg/L (≈ 0.881 µM), the MTD (Human alphaherpesvirus 2 [2]) was 50 mg/kg and the MTL (Human alphaherpesvirus 2 [3]) was greater than 100 µg/mL. For the same compound, the minimal effective dose (Human alphaherpesvirus 2 [12]) was 50 mg/kg.
NC(=O)c1cn(-c2ccc(Cl)cc2)c2cc(-c3ccncc3)ccc2c1=O gave an MIC (Human alphaherpesvirus 2 [1]) of 0.4 mg/L (≈ 1.06 µM), an MTD (Human alphaherpesvirus 2 [2]) of 100 mg/kg and an MTL (Human alphaherpesvirus 2 [3]) greater than 25 µg/mL. It also gave a minimal effective dose (Human alphaherpesvirus 2 [12]) of 50 mg/kg.
NC(=O)c1cn(-c2ccc(Br)cc2)c2cc(-c3ccncc3)ccc2c1=O showed an MIC (Human alphaherpesvirus 2 [1]) of 0.47 mg/L (≈ 1.12 µM), an MTD (Human alphaherpesvirus 2 [2]) of 50 mg/kg and an MTL (Human alphaherpesvirus 2 [3]) greater than 12.5 µg/mL. For the same compound, the minimal effective dose (Human alphaherpesvirus 2 [12]) was 50 mg/kg.
Compound NC(=O)c1cn(-c2ccc(F)cc2)c2cc(-c3ccncc3)ccc2c1=O has an MIC (Vero [4]) of 0.18 mg/L (≈ 0.501 µM), an MIC (Vero [5]) of 0.13 mg/L (≈ 0.362 µM) and an MIC (Human alphaherpesvirus 2 [1]) of 0.24 mg/L (≈ 0.668 µM). The MTD (Human alphaherpesvirus 2 [2]) was 50 mg/kg, the MIC (Vero [6]) was 0.23 mg/L (≈ 0.64 µM) and the MIC (Vero [7]) was 0.24 mg/L (≈ 0.668 µM). It also gave an MTL (Human alphaherpesvirus 2 [3]) of 6.25 µg/mL, an MIC (Vero [8]) of 0.13 mg/L (≈ 0.362 µM) and an MIC (Vero [9]) of 0.32 mg/L (≈ 0.89 µM). For the same compound, the MIC (Vero [10]) was 0.24 mg/L (≈ 0.668 µM), the MIC (Vero [14]) was 0.15 mg/L (≈ 0.417 µM) and the minimal effective dose (Human alphaherpesvirus 2 [12]) was 25 mg/kg.
With CCn1cc(C(=O)NC)c(=O)c2ccc(-c3ccncc3)cc21 the MIC (Human alphaherpesvirus 2 [1]) was 9 mg/L (≈ 29.3 µM), the MTD (Human alphaherpesvirus 2 [2]) was 50 mg/kg and the MTL (Human alphaherpesvirus 2 [3]) was greater than 25 µg/mL. The minimal effective dose (Human alphaherpesvirus 2 [12]) was 50 mg/kg.
CCn1cc(C(=O)NNC)c(=O)c2ccc(-c3ccncc3)cc21 was tested, and the MIC (Vero [13]) was “inactive” and the MTL (Human alphaherpesvirus 2 [3]) was 25 µg/mL.
CCn1cc(C(N)=O)c(=O)c2ccc(-c3ccncc3)cc21 showed an MIC (Human alphaherpesvirus 2 [1]) of 6.5 mg/L (≈ 22.2 µM), an MTD (Human alphaherpesvirus 2 [2]) of 50 mg/kg and an MTL (Human alphaherpesvirus 2 [3]) of 12.5 µg/mL. For the same compound, the minimal effective dose (Human alphaherpesvirus 2 [12]) was 50 mg/kg.
CCn1cc(C(=O)N(C)O)c(=O)c2ccc(-c3ccncc3)cc21 was tested, and the MIC (Vero [15]) was “inactive” and the MTL (Human alphaherpesvirus 2 [3]) was 50 µg/mL.
For NC(=O)c1cn(-c2ccccc2)c2cc(-c3ccncc3)ccc2c1=O, the MIC (Human alphaherpesvirus 2 [1]) was 0.78 mg/L (≈ 2.28 µM), the MTD (Human alphaherpesvirus 2 [2]) was 50 mg/kg and the MTL (Human alphaherpesvirus 2 [3]) was 6.25 µg/mL. The minimal effective dose (Human alphaherpesvirus 2 [12]) was 25 mg/kg.
NC(=O)c1cn(-c2cccc(F)c2)c2cc(-c3ccncc3)ccc2c1=O was tested, and the MIC (Human alphaherpesvirus 2 [1]) was 0.71 mg/L (≈ 1.98 µM), the MTD (Human alphaherpesvirus 2 [2]) was 50 mg/kg and the MTL (Human alphaherpesvirus 2 [3]) was greater than 25 µg/mL. For the same compound, the minimal effective dose (Human alphaherpesvirus 2 [12]) was 50 mg/kg.
Compound CCn1cc(C(=O)NO)c(=O)c2ccc(-c3ccncc3)cc21 has an MIC (Human alphaherpesvirus 2 [1]) of 6.8 mg/L (≈ 22 µM), an MTD (Human alphaherpesvirus 2 [2]) of 100 mg/kg and an MTL (Human alphaherpesvirus 2 [3]) of 25 µg/mL. For the same compound, the MED (Mus musculus) was “inactive”.
